# CHO parental Ca – ATP-evoked calcium signal inhibitors, parental CHO, primary screen, counter-screen for OX1R antagonist project, cell-based, fluorescence, Fluo-8 calcium dye. parental CHO-K1, ATP-induced calcium, Fluo-8 fluorescence. inhibition, % at 5.6 µM. 0.63% of 330,000 active. AID 463079, 2010;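 active = inhibition above that plate's mean sample inhibition plus 3 SD, cut at about 26% in these data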;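 also: 0% = ATP-challenged DMSO wells and 100% = DMSO wells without ATP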
#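 material = parental CHO cells | also added = ATP as calcium-mobilizing challenge | dosing = single point at 5.6 µM | detection = intracellular calcium via Fluo-8 no-wash fluorescent dye | read-out = % inhibition | benchmarks = low control ATP plus DMSO, high control DMSO only | repeats = one well per compound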
# PGE2 EP2 inh – human EP2 receptor antagonists, primary screen, TR-FRET cAMP, C6 glioma cells; Prostaglandin E2 receptor EP2 subtype (Homo sapiens), P43116; C6 glioma cells expressing human EP2; cells stimulated with saturating PGE2; inhibition, % at 25 µM; 0.52% of 260,000 active;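 active = percent inhibition above 40 after rounding to a whole number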;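 also: rat C6 glioma host cells with rolipram phosphodiesterase inhibitor present; the protocol text gives 20 µM as final concentration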
# OX1R antag-1 – OX1R (HCRTR1) antagonists, primary screen, fluorescence, CHO/OX1R cells, Fluo-8 calcium, orexin A; Orexin/Hypocretin receptor type 1 (Homo sapiens), O43613; 0.43% of 330,000 active; Fluo-8 calcium fluorescence; inhibition, % at 5 µM;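 active = inhibition above its plate's threshold, mean inhibition of all tested compounds on the plate plus 3 SD, cut at about 37% in these data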;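 also: 0% = orexin A challenge wells and 100% = SB-334867-A antagonist wells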
# GPR7 antagonist – GPR7 receptor antagonists, primary screen, cell-based, fluorescence, single concentration; Neuropeptides B/W receptor type 1 (Homo sapiens), P48145; GPR7-expressing cells, fluorescence antagonist assay; inhibition, % at 4.4 µM; 1.1% of 290,000 active; AID 1861, 2009; in the data active = inhibition above about 16%, passing the limit was not always enough;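 also: cells stimulated with the agonist NPW; 0% = agonist with vehicle and 100% = vehicle without agonist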
# Target sequence (P48145 whole entry, looked up): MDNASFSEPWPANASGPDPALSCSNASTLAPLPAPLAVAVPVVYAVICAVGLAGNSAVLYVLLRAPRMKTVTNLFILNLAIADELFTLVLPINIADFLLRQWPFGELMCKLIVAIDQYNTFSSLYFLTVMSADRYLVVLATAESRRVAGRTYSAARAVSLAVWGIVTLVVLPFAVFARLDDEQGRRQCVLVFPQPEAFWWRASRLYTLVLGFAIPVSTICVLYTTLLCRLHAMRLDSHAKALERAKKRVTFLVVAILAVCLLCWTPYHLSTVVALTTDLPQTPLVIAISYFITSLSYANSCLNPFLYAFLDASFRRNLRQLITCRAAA
# OX1R antag-2 – antagonists of human orexin 1 receptor (OX1R); inhibition, % at 6.6 µM; OX1R-expressing cells, FRET antagonist read-out; 1.8% of 330,000 active; in the data active = inhibition mostly above about 38%, no sharp cut-off; inactive = mostly below about 40%;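 also: 0% = agonist challenge alone and 100% = reference antagonist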
# EP2 modulator – EP2 receptor modulators, cAMP readout, primary screen, cell-based, HTRF cAMP, PGE2 stimulation; EP2-expressing cells, cAMP HTRF FRET, PGE2 co-stimulation; AID 940, 2007; Prostaglandin E2 receptor EP2 subtype (Homo sapiens), P43116; induction, % at 25 µM; 0.83% of 260,000 active;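 active = compounds whose cAMP rise, as percent of the full-agonist control response, exceeds 60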;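 also: rat C6 glioma line stably carrying human EP2 under a CMV promoter; the protocol text gives 20 µM as final concentration; 100% = response of wells given 1 µM PGE2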
# GPR7 antag conf – GPR7 receptor antagonists, confirmation, cell-based, fluorescence, single concentration; shares compounds with GPR7 antagonist; GPR7-expressing cells, calcium fluorescence antagonist mode; inhibition, % at 4.4 µM; 52% of 2,400 active; in the data active = inhibition above about 24%;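 also: stimulated with the GPR7 agonist NPW; 0% = agonist plus vehicle and 100% = vehicle alone without agonist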
# MCHR1 antagonist – MCHR1 antagonists in cells, counter-screen for GPR7 antagonist project, cell-based, fluorescence, human. inhibition, % at 4.4 µM. shares compounds with GPR7 antagonist. MCHR1-expressing cells, fluorescence antagonist assay. 62% of 2,400 active; in the data active = inhibition above about 22%;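 also: 0% = vehicle with agonist and 100% = vehicle without agonist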
# * hit, by the source's call; . = no result given. Shown are actives, neighbours in structure and some others; about 3.7% of the full set was active somewhere.
SMILES,CHO parental Ca,PGE2 EP2 inh,OX1R antag-1,GPR7 antagonist,OX1R antag-2,EP2 modulator,GPR7 antag conf,MCHR1 antagonist
CC(C)[C@H](NC(=O)Cc1ccccc1)C(=O)OCc1cc(=O)n2c(n1)sc1ccccc12,-17,18,-22,-5,12,1,.,.
CN(Cc1ccccc1)C1=CC(=[N+]2CCCC2)CC(C)(C)C1,9,-2,4,29*,15,-27,49*,38*
COc1ccc(NS(=O)(=O)c2cccc(C(=O)NCC(c3ccc(F)cc3)N3CCOCC3)c2)cc1 (stereo unspecified),-18,.,0,31*,55*,.,27*,11
Cc1cccc(N2CCN(CC(=O)Nc3ccc(S(=O)(=O)N4CCOCC4)cc3)CC2)c1C,55*,.,34,33*,26,.,3,35*
c1cc(-n2nnc3cnccc32)ccn1,-11,8,-9,-9,6,7,.,.
Cc1nc(C)c(-c2ccc(SCC(=O)Nc3cccc(Cl)c3)nn2)s1,-1,.,-11,33*,39,.,48*,67*
O=[N+]([O-])c1ccc(C2=NN(CCO)C(=Nc3ccc(OC(F)(F)F)cc3)SC2)cc1,2,13,-2,28*,24,-2,54*,37*
O=C(Nc1csc([N+](=O)[O-])c1)Nc1c(Cl)cccc1Cl,-6,10,-7,11,23,-37,.,.
CC(C)C(c1nnnn1Cc1cccs1)N1CCN(C2CCCC2)CC1 (stereo unspecified),-14,7,-21,34*,25,-11,17,14
Cn1c(CSCc2ccc(Cl)cc2Cl)n[nH]c1=S,-2,13,-8,-8,28,-5,.,.
CCOC(=O)CC1NCCc2c1[nH]c1ccc(OC)cc21 (stereo unspecified),-13,.,-28,20,18,.,.,.
Nc1nc(Cl)cc(N2CCC(c3cc(-c4ccc(Cl)cc4)n[nH]3)CC2)n1,34*,26,54*,38*,19,-57,26*,72*
O=C(Cc1ccc([N+](=O)[O-])cc1)OCc1ccc([N+](=O)[O-])cc1,10,.,8,44*,18,.,29*,64*
O=S(=O)(Nc1ccc(Nc2ccccc2)cc1)c1ccc(F)cc1,3,.,-8,.,5,.,.,.
Cc1ccc(NC(=O)CN2C(=O)NC(C)(c3ccc(Cl)cc3)C2=O)cc1 (stereo unspecified),4,.,-9,23*,8,.,43*,29*
CCC(C)(C(=O)NC1CCCCC1)N(Cc1ccco1)C(=O)c1ccc2c(c1)OCO2 (stereo unspecified),-16,5,-33,34*,12,11,34*,12
CCOC(=O)Nc1ccc2c(c1)N(C(=O)CN1CCN(C)CC1)c1ccccc1CC2,1,.,-8,2,7,.,.,.
CCOc1ccc(Nc2ccc([N+](=O)[O-])c3nonc23)cc1,17,.,-23,-9,43,.,.,.
COc1ccc(OC)c(C2=NOC(C(=O)Nc3c(C)n(C)n(-c4ccccc4)c3=O)C2)c1 (stereo unspecified),5,10,-8,.,9,22,.,.
CNC(=O)c1cc2c(ccc3ccccc32)o1,-1,6,-24,-9,20,-30,.,.
CC(C)(C(N)=O)N1CCN(c2ncc(C(F)(F)F)cc2Cl)CC1,-18,9,-12,1,24,16,.,.
Cc1cc(NC(=O)CN2C(=O)NC(C)(c3ccc(OC(F)F)cc3)C2=O)no1 (stereo unspecified),-7,24,0,50*,-3,-20,51*,48*
CCCCN1C(=O)C(NC(C)=O)c2cc(Br)ccc21 (stereo unspecified),-25,7,-27,53*,3,2,26*,19
